SENP1 inh: inhibitors of human SENP1 SUMO protease catalytic domain; Q9P0U3; recombinant SENP1 catalytic domain, CyPet-SUMO1-YPet FRET cleavage; inhibition, % at 10 µM; 360,000 compounds, 0.21% hits; AID 624204;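 active means inhibition at least 30% at 10 µM, raw YFP signal under a set limit, fluorescence ratio 0.5 to 1.5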
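Assay system – human recombinant His6-tagged SENP1 catalytic domain enzyme · Input – SENP1 enzyme, 20 pM final · Buffer or medium – Tris pH 8 buffer plus EDTA, NaCl, BME, BSA, NP40, catalase · Schedule – 50 min reaction at room temperature · Technique – FRET read of cyan and yellow fluorescence · Control set – no-enzyme wells low, DMSO-plus-enzyme wells high control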
SENP6 block: inhibitors of human SENP6 protease. Q9GZR1. Recombinant SENP6 catalytic domain, aminoluciferin luminescence. inhibition, % at 10 µM. 330,000 compounds, 1.8% hits. AID 2599;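 active means inhibition above about 50% at the single tested dose, limit read from the data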
Target sequence (Q9GZR1 628-1112 limits assumed): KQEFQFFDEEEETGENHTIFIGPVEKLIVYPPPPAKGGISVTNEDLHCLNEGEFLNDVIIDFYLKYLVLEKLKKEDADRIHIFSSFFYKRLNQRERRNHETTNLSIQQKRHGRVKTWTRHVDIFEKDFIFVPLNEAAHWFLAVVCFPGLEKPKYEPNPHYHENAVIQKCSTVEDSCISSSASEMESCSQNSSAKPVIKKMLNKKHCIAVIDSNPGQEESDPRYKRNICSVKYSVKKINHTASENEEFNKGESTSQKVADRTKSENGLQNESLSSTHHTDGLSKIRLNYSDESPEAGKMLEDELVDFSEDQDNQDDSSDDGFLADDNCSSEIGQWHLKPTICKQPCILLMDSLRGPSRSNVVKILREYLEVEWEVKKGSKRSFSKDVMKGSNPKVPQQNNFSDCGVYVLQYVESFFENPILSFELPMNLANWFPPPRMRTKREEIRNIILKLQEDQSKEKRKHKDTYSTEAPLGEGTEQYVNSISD
SENP8 block-1: blocks the human protease SENP8; inhibition, % at 10 µM; purified SENP8, Z-RLRGG-aminoluciferin cleavage, luminescence; 330,000 compounds, 1.2% hits; AID 2540; in the data active means inhibition above about 50%
HSP90 inh: inhibitors of HSP90 luciferase refolding in rabbit reticulocyte lysate | AID 1789 | inhibition, % at 5.6 µM | luciferase refolding luminescence, 3 h | 290,000 compounds, 0.91% hits;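 active means inhibition above the screen-wide mean plus 3 SD, computed separately per campaign, cut at about 16% in these data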;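 further: inhibitors lower the luminescence because luciferase stays unfolded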
SENP8 block-2: blocks human SENP8 cleavage of Nedd8 substrate; recombinant SENP8, Nedd8 substrate fluorescence; 360,000 compounds, 0.64% hits; Q96LD8; inhibition, % at 20 µM; in the data active means inhibition mostly above about 40%, no sharp cut-off; inactive means mostly below about 27%
SENP7 inh: inhibitors of human SENP7 protease | inhibition, % at 5 µM | Q9BQF6 | 330,000 compounds, 1.5% hits | AID 434973 | recombinant SENP7, Z-RLRGG-aminoluciferin luminescence, 40 min;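 active means inhibition above about 50% at the single test dose, limit read from the data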
SENP1 inh conf: confirmation of human SENP1 SUMO protease inhibitors | shares compounds with SENP1 inh | recombinant SENP1, CyPet-SUMO1-YPet FRET cleavage | inhibition, % at 10 µM | 520 compounds, 34% hits | AID 651678; in the data active means inhibition mostly above about 35%, no sharp cut-off; inactive means mostly below about 32%
SENP1 kinetic: SENP1 (human) inhibition, kinetic confirmation; shares compounds with SENP1 inh; recombinant SENP1, CyPet-SUMO1-YPet FRET kinetic cleavage; inhibition, % at 10 µM; 520 compounds, 26% hits; AID 651690; in the data active means inhibition mostly above about 32%, no sharp cut-off; inactive means mostly below about 29%
Numbers stand for hits; . = inactive; / = no result given. Rows were chosen to be rich in hits. Some 2.9% of all compounds tested hit in one or more screens of this group.

SMILES | SENP1 inh | SENP6 block | SENP8 block-1 | HSP90 inh | SENP8 block-2 | SENP7 inh | SENP1 inh conf | SENP1 kinetic
CCCNc1nc2ccccc2n2c(C)nnc12 | 31 | . | . | . | . | . | . | .
CCCCCCCCCC(=O)N/N=C/c1ccc(C)s1 | . | . | . | . | . | . | / | /
CN1CCN(S(=O)(=O)c2ccc3c(c2)oc(=O)n3C)CC1 | 33 | . | . | . | . | . | . | .
O=C(Nc1cc2c(cc1Cl)-c1ccc([N+](=O)[O-])cc1C2=NO)C(F)(F)F | 85 | / | / | / | . | / | 57 | 36
NC(=O)NC(CC(=O)N1CCc2ccccc2C1)c1ccc(Cl)cc1 (stereo not given) | . | . | . | . | . | . | / | /
COc1ccc2oc(=O)c(C(=O)Nc3cccc(C(C)=O)c3)cc2c1 | . | . | . | . | . | . | / | /
O=c1[nH]n2c(=O)c3c([nH]c2c1N=Nc1cccc(Cl)c1)CCC3 | . | / | / | . | . | / | / | /
CS(=O)c1ccccc1-c1nc(-c2ccc(Cl)cc2)no1 (stereo not given) | . | . | . | . | . | . | / | /
N#C/C(C(=O)NCCc1ccccc1)=C1/N=C(NC(=O)c2cccs2)c2ccccc21 | 36 | . | . | . | . | . | . | .
CC1CC(C)CN(CCCNS(=O)(=O)c2ccc3c(c2)oc(=O)n3C)C1 (stereo not given) | 33 | . | . | . | . | . | . | .
Cc1nc2ccc(NS(=O)(=O)c3ccc(F)c(F)c3)cc2s1 | 54 | . | . | / | . | . | . | .
Cc1ccc(S(=O)(=O)Oc2cccc(/C=N/n3cnnc3)c2)cc1 | . | . | . | . | . | . | / | /
COc1ccc(Cc2nnc(NC(=O)CS(=O)(=O)c3ccccc3)s2)cc1OC | . | . | . | . | . | . | / | /
Cc1ccccc1NC(=O)c1cccc(C(=O)Nc2ccccc2C)n1 | 38 | . | . | . | . | . | . | .
CC1CCCCN1CCCNc1ccc(C(CC(N)=O)NC(=O)Cc2cccc3ccccc23)cc1[N+](=O)[O-] (stereo not given) | . | . | . | . | . | . | / | /
Cc1ccc(/C=N/Nc2ccccn2)s1 | . | . | . | . | . | . | / | /
O=C1C2C(c3ccccc3)C=CC(c3ccccc3)C2C(=O)N1c1ccccn1 (stereo not given) | 41 | . | . | . | . | . | 54 | 46
O=C1C=Cc2ccccc2/C1=C/c1[nH]c(=O)[nH]c1O | 60 | . | . | . | . | . | 104 | 76
CCc1nc2ccc(C(=O)NCCOc3ccc(OC)cc3)cn2c1N(CC)Cc1ccc(OC)c(OC)c1 | . | / | / | / | . | / | / | /
Cc1nc2ccc(NS(=O)(=O)c3ccc(Br)cc3)cc2s1 | 41 | . | . | / | . | . | . | .
C=CCc1c(C)nc(-c2ccccc2)nc1Nc1ccccc1O | 47 | . | . | . | . | . | . | .
C[C@H]1CN([C@@H](C)CO)C(=O)c2cc(C#CCC3CCCC3)cnc2O[C@@H]1CN(C)C(=O)CC1CC1 | . | / | / | / | . | / | / | /
O=C(Nc1ccc(-c2cn3c(n2)SCC3)cc1)c1ccc2ccccc2n1 | . | . | . | . | . | . | / | /
Cc1ccc(S(=O)(=O)N2CCN(C(=O)C(C)Cn3nc(C)c(C)c3C)CC2)cc1 (stereo not given) | . | . | . | . | . | . | / | /
Cn1c(=O)oc2cc(S(=O)(=O)N3CCN(c4ccc(F)cc4)CC3)ccc21 | 37 | . | . | . | . | . | . | .
SMILES | SENP1 inh | SENP6 block | SENP8 block-1 | HSP90 inh | SENP8 block-2 | SENP7 inh | SENP1 inh conf | SENP1 kinetic
COc1cc(OC)cc(-c2nc(-c3ccccc3)no2)c1 | . | . | . | . | . | . | / | /
Nc1ccc2c(c1)C(=NO)c1cc([N+](=O)[O-])ccc1-2 | 83 | / | / | / | . | / | 86 | 47
CCC(=Nc1ccc(N)cc1)C1=C(O)C(C(=O)OC)C(C)(C)CC1=O (stereo not given) | 54 | . | . | . | 70 | . | . | .
CC(=O)c1sc(NC(=O)CCCOc2ccc(Cl)cc2)nc1C | . | . | . | . | . | . | / | /
Cc1cnc(C(=O)OCC(=O)NC2CCCCCCC2)cn1 | . | . | . | . | . | . | / | /
CCCCN(CCCC)Cc1cc2ccccc2c2c1COC2 | . | . | . | . | . | . | / | /
NC(=S)c1cc2cc(Br)ccc2oc1=O | 45 | . | . | . | . | . | 67 | 51
Cc1nc2ccc(NS(=O)(=O)c3ccccc3F)cc2s1 | 55 | . | . | / | . | . | . | 38
C=CCOc1c(Br)cc(/C=C2/NC(=S)N(C(C)=O)C2=O)cc1OC | 55 | . | . | . | . | . | 40 | 57
COC(=O)c1nc(-c2ccccc2)nc(-c2ccccc2)c1C(=O)OC | . | . | . | / | . | . | / | /
Cc1nc2cc(NS(=O)(=O)c3ccccc3F)ccc2s1 | . | . | . | . | . | . | / | /
COc1ccc2sc(/C=C/c3ccccc3O)[n+](C)c2c1 | 39 | / | / | . | . | / | 58 | 40
O=C1c2ccccc2-c2nc3ccccc3n21 | . | . | . | . | . | . | / | /
N#CC1=C(N)Oc2c(oc(CO)cc2=O)C1c1ccsc1 (stereo not given) | . | . | . | . | . | . | / | /
Cc1ccc2nc3sc(C(=O)NCc4ccco4)c(N)c3cc2c1 | 34 | . | . | . | . | . | 110 | 71
Cc1ccc(/C(N)=N/OC(=O)/C=C/c2ccccc2)cc1 | . | . | . | . | . | . | / | /
Cn1nc(OCC(=O)O)cc1C(F)(F)F | . | . | . | . | . | . | / | /
CCOc1ccc(CCNC(=O)CCC(=O)N2CCOc3ccccc32)cc1OCC | . | . | . | . | . | . | / | /
Cn1c(=O)oc2cc(S(=O)(=O)Nc3cccc4c3CCCC4)ccc21 | 33 | . | . | . | . | . | . | .
O=C(NCCN1CCCCC1)Nc1ccc(Br)cc1 | . | . | . | . | . | . | / | /
CCCCn1c(SC(C)C(=O)NCC2CCCO2)nc2cc(C(=O)OC)ccc2c1=O (stereo not given) | . | . | . | / | . | . | / | /
CCCc1cc(=O)[nH]c(SCC(=O)Nc2cc(S(=O)(=O)N3CCCCC3)ccc2C)n1 | . | . | . | / | . | . | / | /
COc1ccc(-c2nc3ncccn3c2Nc2ccccc2)cc1 | 37 | . | . | . | . | . | . | .
CC(C)c1ccc2nc3sc(C(=O)N4CCc5ccccc5C4)c(N)c3cc2c1 | 61 | . | . | . | . | . | 81 | 51
O=C(CSc1n[nH]c(=O)n1C1CC1)Nc1ccc(F)c(Cl)c1 | 44 | . | . | / | . | . | . | .
Clc1ccccc1N=Nc1ccccn1 | 58 | / | / | / | 57 | / | . | .
COc1ccccc1Nc1nc(-c2sc(NC(=O)C(C)(C)C)nc2C)cs1 | . | . | . | . | . | . | / | /
